We go through seven compounds from PubChem BioAssay AID2539 (The Scripps Research Institute Molecular Screening Center, 2010).

SMILES strings stand for the structures. Calls of active or inactive are those of the source.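 How the source made its calls: active means at least 50% inhibition of the cell reactive oxygen species light signal; inactive means the rest.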

Holding throughout (test): NADPH oxidase isoform panel inhibitors – cell-based, HEK293 transfected, luminol chemiluminescence, powder samples, selectivity assay for NOX1 inhibitor project, late-stage follow-up (AID 2539)
Test [1] deals with NADPH oxidase 4 (Homo sapiens) (UniProt Q9NPH5). Particulars: HEK293 transfected NOX2/3/4, luminol ROS chemiluminescence; NOX4; at 10 µM; stronger effect = higher value. The essentials:
(§1)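 Test system: transfected HEK/293 cells expressing NOX2, NOX3 or NOX4; Reagent: luminol plus HRP probe; Compound: 10 µM single dose; Incubation: compounds added 16 h post-transfection, 2 h before probe; Signal: ROS chemiluminescence; Replication: each compound tested in triplicate.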

The target in test [2] is NADPH oxidase 2 (Homo sapiens) (UniProt P04839). Particulars: HEK293 transfected NOX2/3/4, luminol ROS chemiluminescence; NOX2; at 10 µM; stronger effect = higher value. In outline: as §1
NADPH oxidase 2 (Homo sapiens), sequence (P04839 whole entry, looked up): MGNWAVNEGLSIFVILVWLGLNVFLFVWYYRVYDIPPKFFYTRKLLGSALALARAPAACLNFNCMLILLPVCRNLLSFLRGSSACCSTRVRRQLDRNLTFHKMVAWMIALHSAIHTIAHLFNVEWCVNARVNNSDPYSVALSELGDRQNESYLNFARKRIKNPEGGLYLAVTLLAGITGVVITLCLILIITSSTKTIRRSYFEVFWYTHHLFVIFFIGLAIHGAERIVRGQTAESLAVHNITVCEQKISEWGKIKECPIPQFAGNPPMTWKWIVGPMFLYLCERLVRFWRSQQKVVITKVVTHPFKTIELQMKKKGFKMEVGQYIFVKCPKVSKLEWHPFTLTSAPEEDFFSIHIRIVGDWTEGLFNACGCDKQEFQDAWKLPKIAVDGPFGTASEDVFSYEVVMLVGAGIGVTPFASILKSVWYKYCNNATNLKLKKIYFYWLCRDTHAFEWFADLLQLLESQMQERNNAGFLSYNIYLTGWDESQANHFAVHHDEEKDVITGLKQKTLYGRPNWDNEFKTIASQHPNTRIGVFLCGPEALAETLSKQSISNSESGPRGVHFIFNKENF
The target of test [3] is NADPH oxidase 3 (Homo sapiens) (UniProt Q9HBY0). To be noted: HEK293 transfected NOX2/3/4, luminol ROS chemiluminescence; NOX3; at 10 µM; stronger effect = higher value. The essentials:
as §1

NADPH oxidase 3 (Homo sapiens), sequence (Q9HBY0 whole entry, looked up): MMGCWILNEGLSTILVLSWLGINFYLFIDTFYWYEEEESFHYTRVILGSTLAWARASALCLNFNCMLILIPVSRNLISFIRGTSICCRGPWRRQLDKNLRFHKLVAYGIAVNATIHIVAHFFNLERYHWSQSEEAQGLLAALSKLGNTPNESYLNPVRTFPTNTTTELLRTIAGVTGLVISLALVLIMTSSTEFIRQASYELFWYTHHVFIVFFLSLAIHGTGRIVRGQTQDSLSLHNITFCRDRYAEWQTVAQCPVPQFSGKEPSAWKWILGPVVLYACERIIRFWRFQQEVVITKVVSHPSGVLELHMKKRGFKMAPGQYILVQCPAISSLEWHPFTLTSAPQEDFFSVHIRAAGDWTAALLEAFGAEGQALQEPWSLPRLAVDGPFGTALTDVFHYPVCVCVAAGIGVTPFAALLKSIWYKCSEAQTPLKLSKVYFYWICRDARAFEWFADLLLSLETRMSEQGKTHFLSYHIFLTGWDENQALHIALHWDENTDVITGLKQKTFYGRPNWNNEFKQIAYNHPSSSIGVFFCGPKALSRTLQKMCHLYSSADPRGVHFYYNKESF
NADPH oxidase 4 (Homo sapiens), sequence (Q9NPH5 whole entry, looked up): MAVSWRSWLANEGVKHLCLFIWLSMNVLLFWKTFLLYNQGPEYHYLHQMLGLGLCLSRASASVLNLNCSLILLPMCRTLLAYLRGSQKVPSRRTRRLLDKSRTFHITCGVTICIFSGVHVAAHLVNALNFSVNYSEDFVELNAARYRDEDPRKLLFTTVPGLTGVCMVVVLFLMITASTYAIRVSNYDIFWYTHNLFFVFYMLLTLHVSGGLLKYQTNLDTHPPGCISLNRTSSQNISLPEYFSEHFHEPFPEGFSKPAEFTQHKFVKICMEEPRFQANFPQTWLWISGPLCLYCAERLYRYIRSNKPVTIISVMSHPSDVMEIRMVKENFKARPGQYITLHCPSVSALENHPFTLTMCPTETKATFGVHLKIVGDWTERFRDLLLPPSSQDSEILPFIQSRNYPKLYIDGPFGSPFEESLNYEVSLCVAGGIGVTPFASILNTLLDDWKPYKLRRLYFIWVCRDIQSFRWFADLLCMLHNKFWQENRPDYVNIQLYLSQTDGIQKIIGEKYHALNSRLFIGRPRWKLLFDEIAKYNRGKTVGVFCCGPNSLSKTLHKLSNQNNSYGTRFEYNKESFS

By inhibition is commonly meant the drop in the measured response relative to a control, in per cent. As to `Cc1cc(Cl)ccc1NC(=S)NNC(=S)Nc1ccc(F)cc1`, the inhibition in test [1] was 25% (inactive); in test [2] it was 6% (inactive); in test [3] it was 25% (inactive).

With `O=C(Oc1ccccc1N1CCCCC1)c1sc2ccccc2c1Cl`, the values for the inhibition in test [1], in test [2] and in test [3] were 3% (inactive), -3% (inactive) and 3% (inactive), respectively.

As to `FC(F)(F)c1ccc2c(c1)Nc1ccccc1S2`, the inhibition in test [1] was 10% (inactive); in test [2], 20% (inactive); in test [3], 10% (inactive).

Regarding `c1ccc2c(c1)Nc1nc3ccccc3nc1N2`, the inhibition in test [1] is -24% (inactive); in test [2], 2% (inactive); in test [3], -24% (inactive).

For the compound `COc1cc(-c2nc(-c3ccccc3)c(-c3ccccc3)[nH]2)ccc1O`, the inhibition in test [1] was 61%; in test [2] it was -7% (inactive); in test [3] it was 61%.

With `CN(C)c1ccc(NC(=O)Nc2ccc(OCc3ccccc3)cc2)cc1`, the inhibition was 52% in test [1], 32% (inactive) in test [2] and 52% in test [3].

Consider `CN(C)c1ccc(/C=N/Nc2c(Cl)cncc2Cl)cc1`, for which the inhibition is 3% (inactive) in test [1], 19% (inactive) in test [2] and 3% (inactive) in test [3].
